Measured values: ChEMBL document CHEMBL1781905, “Discovery and optimization of N-acyl and N-aroylpyrazolines as B-Raf kinase inhibitors” (Bioorg Med Chem Lett, 2010)

How the values were obtained:
[1] = molecular target: T1, Serine/threonine-protein kinase B-raf (Homo sapiens, UniProt P15056, V600E); experiment: Inhibition of human B-Raf V600E mutant after 3 hrs
Outline: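 Radiometric assay using 20 nM B-Raf V600E. It measures phosphorylation of a biotinylated surrogate peptide by ³³P-ATP in 50 mM HEPES pH 7.5 with 10 mM DTT and 50 mM MnCl₂ at 30 °C for 3 h. The reaction is stopped with 100 mM EDTA, captured 2 h on a streptavidin FlashPlate and scintillation-counted.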

[2] = molecular target: T1, Serine/threonine-protein kinase B-raf; experiment: Inhibition of B-Raf V600E mutant-mediated ERK phosphorylation in human A375 cells after 3 hrs by immunoblotting method; format: cell-based, A-375; details: in the assay text read “whole cell ELISA” for “immunoblotting method”
Outline: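 A375 (B-Raf V600E) cells are seeded overnight, then exposed to inhibitors for 3 h at 37 °C. Cells are fixed, permeabilized and blocked overnight. They are probed 1 h with anti-phospho-ERK antibody, then with HRP-linked reagent. The TMB substrate is read as optical density at 650 nm.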

[3] = molecular target: T2, Receptor-type tyrosine-protein kinase FLT3 (Homo sapiens, UniProt P36888); experiment: Inhibition of FLT3
T2 sequence (P36888 whole entry): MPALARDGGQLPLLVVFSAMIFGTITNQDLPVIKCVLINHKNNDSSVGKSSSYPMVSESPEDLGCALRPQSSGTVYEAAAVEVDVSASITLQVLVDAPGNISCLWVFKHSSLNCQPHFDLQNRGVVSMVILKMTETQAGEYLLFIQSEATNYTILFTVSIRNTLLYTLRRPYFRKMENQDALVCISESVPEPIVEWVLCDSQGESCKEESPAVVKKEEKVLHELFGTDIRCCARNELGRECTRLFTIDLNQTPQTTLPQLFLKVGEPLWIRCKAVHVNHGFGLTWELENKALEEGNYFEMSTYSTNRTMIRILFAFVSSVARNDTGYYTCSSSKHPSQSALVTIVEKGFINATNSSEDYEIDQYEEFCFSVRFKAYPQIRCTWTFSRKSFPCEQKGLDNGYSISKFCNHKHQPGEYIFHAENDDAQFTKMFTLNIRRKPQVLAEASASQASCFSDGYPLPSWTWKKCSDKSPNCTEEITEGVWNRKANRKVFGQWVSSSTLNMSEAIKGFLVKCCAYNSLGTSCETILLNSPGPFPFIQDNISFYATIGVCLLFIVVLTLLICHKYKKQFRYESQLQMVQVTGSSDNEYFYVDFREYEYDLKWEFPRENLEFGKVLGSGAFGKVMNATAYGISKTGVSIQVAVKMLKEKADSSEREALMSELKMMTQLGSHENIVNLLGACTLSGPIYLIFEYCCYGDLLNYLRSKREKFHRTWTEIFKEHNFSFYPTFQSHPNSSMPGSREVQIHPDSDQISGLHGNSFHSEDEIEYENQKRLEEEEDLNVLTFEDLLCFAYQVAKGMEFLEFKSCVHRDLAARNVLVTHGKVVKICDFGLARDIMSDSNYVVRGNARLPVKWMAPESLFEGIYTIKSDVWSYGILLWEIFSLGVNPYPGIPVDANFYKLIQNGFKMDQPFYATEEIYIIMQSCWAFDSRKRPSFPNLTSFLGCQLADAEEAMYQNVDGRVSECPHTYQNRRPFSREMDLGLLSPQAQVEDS

[4] = molecular target: Macrophage colony-stimulating factor 1 receptor (Homo sapiens, UniProt P07333); experiment: Inhibition of CSF1R
[5] = molecular target: RAC-beta serine/threonine-protein kinase (Homo sapiens, UniProt P31751); experiment: Inhibition of AKT2
[6] = molecular target: Fibroblast growth factor receptor 1 (Homo sapiens, UniProt P11362); experiment: Inhibition of FGFR1
[7] = molecular target: Vascular endothelial growth factor receptor 2 (Homo sapiens, UniProt P35968); experiment: Inhibition of KDR
[8] = molecular target: Mast/stem cell growth factor receptor Kit (Homo sapiens, UniProt P10721); experiment: Inhibition of KIT2
Chain of Mast/stem cell growth factor receptor Kit (P10721 whole entry): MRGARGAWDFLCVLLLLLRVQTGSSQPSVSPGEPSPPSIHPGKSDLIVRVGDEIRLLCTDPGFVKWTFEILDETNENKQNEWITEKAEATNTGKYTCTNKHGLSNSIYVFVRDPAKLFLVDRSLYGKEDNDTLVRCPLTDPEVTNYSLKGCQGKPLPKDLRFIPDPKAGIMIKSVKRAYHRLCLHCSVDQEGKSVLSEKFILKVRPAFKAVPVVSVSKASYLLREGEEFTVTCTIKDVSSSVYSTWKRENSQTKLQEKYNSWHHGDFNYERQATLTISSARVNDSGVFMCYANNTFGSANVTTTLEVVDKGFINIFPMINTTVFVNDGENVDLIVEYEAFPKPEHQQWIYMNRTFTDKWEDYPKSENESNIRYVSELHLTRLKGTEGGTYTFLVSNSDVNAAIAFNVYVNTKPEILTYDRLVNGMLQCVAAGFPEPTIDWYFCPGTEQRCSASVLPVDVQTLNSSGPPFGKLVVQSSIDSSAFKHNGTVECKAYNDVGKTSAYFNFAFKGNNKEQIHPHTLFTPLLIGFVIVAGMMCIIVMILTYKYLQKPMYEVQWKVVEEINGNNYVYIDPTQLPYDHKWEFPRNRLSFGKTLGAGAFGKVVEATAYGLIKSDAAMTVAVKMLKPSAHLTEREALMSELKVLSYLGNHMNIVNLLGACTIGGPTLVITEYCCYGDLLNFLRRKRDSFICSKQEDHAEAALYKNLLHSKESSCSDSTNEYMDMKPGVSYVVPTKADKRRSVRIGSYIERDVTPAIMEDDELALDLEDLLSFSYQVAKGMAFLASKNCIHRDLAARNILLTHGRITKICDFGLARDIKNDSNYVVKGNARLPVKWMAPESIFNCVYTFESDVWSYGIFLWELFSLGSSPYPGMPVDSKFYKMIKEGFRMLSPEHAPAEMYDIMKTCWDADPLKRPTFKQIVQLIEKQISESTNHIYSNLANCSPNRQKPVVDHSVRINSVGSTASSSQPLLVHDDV

T1 sequence (P15056 2-766 V600E limits assumed): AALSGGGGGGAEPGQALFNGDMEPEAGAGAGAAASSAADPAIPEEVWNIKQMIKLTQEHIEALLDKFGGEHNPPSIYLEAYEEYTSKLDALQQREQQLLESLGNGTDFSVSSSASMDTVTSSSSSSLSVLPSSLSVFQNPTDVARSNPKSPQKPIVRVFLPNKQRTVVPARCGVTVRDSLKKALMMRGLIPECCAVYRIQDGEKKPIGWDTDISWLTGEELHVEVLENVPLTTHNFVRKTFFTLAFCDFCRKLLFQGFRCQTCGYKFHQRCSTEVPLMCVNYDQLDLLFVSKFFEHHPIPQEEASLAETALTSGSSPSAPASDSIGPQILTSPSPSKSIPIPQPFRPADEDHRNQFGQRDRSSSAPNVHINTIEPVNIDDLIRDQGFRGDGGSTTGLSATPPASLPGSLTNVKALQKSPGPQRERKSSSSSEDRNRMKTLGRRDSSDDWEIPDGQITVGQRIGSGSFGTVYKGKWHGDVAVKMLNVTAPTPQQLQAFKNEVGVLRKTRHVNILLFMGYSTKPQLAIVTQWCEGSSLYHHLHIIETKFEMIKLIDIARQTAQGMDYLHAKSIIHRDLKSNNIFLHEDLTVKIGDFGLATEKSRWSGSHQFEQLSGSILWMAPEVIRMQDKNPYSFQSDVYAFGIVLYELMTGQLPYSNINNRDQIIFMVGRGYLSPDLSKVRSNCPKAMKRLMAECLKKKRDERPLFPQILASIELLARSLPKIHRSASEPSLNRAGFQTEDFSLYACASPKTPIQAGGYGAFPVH
Chain of RAC-beta serine/threonine-protein kinase (P31751 whole entry): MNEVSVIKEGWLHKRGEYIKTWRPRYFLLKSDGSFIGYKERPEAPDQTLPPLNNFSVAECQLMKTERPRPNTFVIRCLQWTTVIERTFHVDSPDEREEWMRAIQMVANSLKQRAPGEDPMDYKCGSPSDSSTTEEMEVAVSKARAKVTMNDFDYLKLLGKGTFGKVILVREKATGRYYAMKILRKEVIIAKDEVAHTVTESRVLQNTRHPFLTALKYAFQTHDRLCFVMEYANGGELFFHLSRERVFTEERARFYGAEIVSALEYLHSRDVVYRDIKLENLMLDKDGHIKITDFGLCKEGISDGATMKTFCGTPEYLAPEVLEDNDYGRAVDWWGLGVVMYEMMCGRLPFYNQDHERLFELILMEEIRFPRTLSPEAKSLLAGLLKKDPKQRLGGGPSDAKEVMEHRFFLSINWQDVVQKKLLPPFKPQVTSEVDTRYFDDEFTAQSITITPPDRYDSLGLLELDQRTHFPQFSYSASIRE
Chain of Macrophage colony-stimulating factor 1 receptor (P07333 whole entry): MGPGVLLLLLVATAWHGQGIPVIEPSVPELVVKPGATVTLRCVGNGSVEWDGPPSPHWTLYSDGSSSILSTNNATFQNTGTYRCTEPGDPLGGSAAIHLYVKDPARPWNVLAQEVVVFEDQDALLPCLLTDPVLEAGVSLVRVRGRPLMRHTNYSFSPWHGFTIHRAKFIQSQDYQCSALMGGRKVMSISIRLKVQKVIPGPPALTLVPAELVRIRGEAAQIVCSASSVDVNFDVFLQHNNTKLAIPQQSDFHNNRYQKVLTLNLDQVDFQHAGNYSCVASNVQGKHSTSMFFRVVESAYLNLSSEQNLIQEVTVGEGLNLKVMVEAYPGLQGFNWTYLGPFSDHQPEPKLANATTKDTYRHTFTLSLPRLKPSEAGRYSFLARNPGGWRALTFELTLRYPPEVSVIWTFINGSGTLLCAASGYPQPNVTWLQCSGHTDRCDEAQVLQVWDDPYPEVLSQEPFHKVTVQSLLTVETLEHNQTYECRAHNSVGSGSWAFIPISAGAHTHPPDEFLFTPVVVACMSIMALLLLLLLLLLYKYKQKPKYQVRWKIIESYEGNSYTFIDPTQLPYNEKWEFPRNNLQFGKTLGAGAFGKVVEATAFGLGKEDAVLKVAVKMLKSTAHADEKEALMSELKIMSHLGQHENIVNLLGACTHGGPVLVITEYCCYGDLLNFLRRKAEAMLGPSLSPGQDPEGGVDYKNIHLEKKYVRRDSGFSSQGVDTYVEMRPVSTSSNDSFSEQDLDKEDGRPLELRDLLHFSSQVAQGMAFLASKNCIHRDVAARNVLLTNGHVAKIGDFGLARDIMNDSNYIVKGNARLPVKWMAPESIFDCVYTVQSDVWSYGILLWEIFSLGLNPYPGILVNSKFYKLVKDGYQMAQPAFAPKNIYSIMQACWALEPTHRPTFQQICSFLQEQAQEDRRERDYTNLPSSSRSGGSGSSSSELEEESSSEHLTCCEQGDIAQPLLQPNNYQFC
Chain of Fibroblast growth factor receptor 1 (P11362 whole entry): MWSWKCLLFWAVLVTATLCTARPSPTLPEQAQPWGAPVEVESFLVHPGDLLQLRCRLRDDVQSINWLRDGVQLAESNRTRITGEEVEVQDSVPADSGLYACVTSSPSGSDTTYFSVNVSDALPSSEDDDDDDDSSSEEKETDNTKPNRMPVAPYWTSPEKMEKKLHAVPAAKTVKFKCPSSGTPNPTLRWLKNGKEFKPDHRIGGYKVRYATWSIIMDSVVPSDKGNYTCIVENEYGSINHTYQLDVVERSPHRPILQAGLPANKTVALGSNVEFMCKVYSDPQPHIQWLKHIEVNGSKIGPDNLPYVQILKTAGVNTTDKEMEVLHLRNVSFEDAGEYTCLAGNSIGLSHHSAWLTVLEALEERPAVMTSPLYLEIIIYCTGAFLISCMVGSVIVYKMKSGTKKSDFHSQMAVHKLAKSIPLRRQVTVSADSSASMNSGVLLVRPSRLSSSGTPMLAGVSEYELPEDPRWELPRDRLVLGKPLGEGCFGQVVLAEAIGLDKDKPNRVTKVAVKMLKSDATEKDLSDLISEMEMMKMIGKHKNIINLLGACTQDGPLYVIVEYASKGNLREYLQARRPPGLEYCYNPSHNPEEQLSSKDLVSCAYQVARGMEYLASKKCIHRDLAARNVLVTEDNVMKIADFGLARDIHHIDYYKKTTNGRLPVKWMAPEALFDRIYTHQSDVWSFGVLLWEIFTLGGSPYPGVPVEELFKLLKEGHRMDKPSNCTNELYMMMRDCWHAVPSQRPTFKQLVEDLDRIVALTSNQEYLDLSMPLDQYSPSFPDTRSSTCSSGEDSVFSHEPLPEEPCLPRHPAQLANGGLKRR

| SMILES | IC50 [1] | IC50 [2] | also measured |
| --- | --- | --- | --- |
| O=C(c1cccc2c(F)cccc12)N1N=C(c2cccnc2)CC1c1ccccc1O (stereo not given) | > 10000 nM |  |  |
| O=S(=O)(c1ccc(-c2cccnc2)s1)N1N=C(c2cccnc2)CC1c1ccccc1O (stereo not given) | 2000 nM | > 10000 nM |  |
| O=C(c1cccc(Oc2ccccc2)c1)N1N=C(c2cccnc2)CC1c1ccccc1O (stereo not given) | 156 nM |  |  |
| O=C(c1ccccc1Oc1ccccc1)N1N=C(c2cccnc2)CC1c1ccccc1O (stereo not given) | > 10000 nM |  |  |
| O=C(c1ccc(-c2cccnc2)s1)N1N=C(c2cccnc2)CC1c1ccccc1O (single isomer, unassigned; early eluting) | 1200 nM | 14000 nM |  |
| O=C(c1ccc(F)cc1C(F)(F)F)N1N=C(c2cccnc2)CC1c1ccccc1O (stereo not given) | > 10000 nM |  |  |
| O=C(c1cccc(C(F)(F)F)c1F)N1N=C(c2cccnc2)CC1c1ccccc1O (stereo not given) | > 10000 nM |  |  |
| O=C(CC1CC1)N1N=C(c2cccnc2)CC1c1ccccc1O (stereo not given) | 83 nM | 8000 nM |  |
| O=C(c1cc(-c2ccc(Cl)cc2)cs1)N1N=C(c2cccnc2)CC1c1ccccc1O (stereo not given) | 216 nM |  |  |
| O=C(c1ccccc1-c1ccc(F)cc1)N1N=C(c2cccnc2)CC1c1ccccc1O (stereo not given) | > 10000 nM |  |  |

Now those with a lower IC50 [1], led by results:

| IC50 [1] | IC50 [2] | SMILES | also measured |
| --- | --- | --- | --- |
| 42 nM | 8700 nM | O=C(c1cccc(-n2cccn2)c1)N1N=C(c2cccnc2)CC1c1ccccc1O (stereo not given) | IC50 [3]: > 10000 nM; IC50 [4]: > 10000 nM; IC50 [5]: > 10000 nM; IC50 [6]: > 10000 nM; IC50 [7]: > 10000 nM; IC50 [8]: > 10000 nM |
| 41.5 nM | 1100 nM | O=C(c1ccc(-c2ccccc2)[nH]1)N1N=C(c2cccnc2)CC1c1ccccc1O (stereo not given) |  |
| 28 nM | > 10000 nM | O=C(c1cccc(-n2cnnn2)c1)N1N=C(c2cccnc2)CC1c1ccccc1O (stereo not given) |  |
| 18 nM | 3700 nM | COc1ccc(-c2ccc(C(=O)N3N=C(c4cccnc4)CC3c3ccccc3O)o2)cc1 (stereo not given) |  |
| 16 nM | 1700 nM | O=C(c1ccc(-c2ccccc2)o1)N1N=C(c2cccnc2)CC1c1ccccc1O (stereo not given) |  |
| 15 nM | 280 nM | O=C(c1ccc(-c2cccnc2)s1)N1N=C(c2cccnc2)CC1c1ccccc1O (single isomer, unassigned; later eluting) |  |
| 10.3 nM | 410 nM | O=C(c1cc(-c2cccs2)n[nH]1)N1N=C(c2cccnc2)CC1c1ccccc1O (stereo not given) |  |
| 8.6 nM | 600 nM | O=C(c1cc(-c2ccc3c(c2)OCO3)on1)N1N=C(c2cccnc2)CC1c1ccccc1O (stereo not given) |  |
| 8.1 nM | 940 nM | Cc1nc(-c2cccnc2)sc1C(=O)N1N=C(c2cccnc2)CC1c1ccccc1O (stereo not given) |  |
| 8 nM | 810 nM | O=C(c1cc(-c2ccccc2)on1)N1N=C(c2cccnc2)CC1c1ccccc1O (stereo not given) |  |
| 8 nM | 1100 nM | O=C(c1cc(-c2ccccc2)no1)N1N=C(c2cccnc2)CC1c1ccccc1O (stereo not given) |  |
| 6.7 nM | 930 nM | COc1cccc(-c2cc(C(=O)N3N=C(c4cccnc4)CC3c3ccccc3O)no2)c1 (stereo not given) |  |
| 5.6 nM | 970 nM | O=C(c1cc(-c2ccco2)on1)N1N=C(c2cccnc2)CC1c1ccccc1O (stereo not given) |  |
